Measured values collected from several papers.
Target: Dual specificity mitogen-activated protein kinase kinase 2 (MAP2K2, Homo sapiens, UniProt P36507)

CN([C@@H]1CCc2c(CC(=O)O)c3cc(S(C)(=O)=O)ccc3n2C1)S(=O)(=O)c1ccc(F)cc1  remaining binding (cell-free assay, competition with immobilised ligand; 1 µM): 95%
Cn1c(=O)n(-c2ccc(C(C)(C)C#N)cc2)c2c3cc(-c4cnc5ccccc5c4)ccc3ncc21  remaining activity (enzyme activity, inhibitor; 10 µM): 86%
C#Cc1cccc(Nc2ncnc3cc(OCCOC)c(OCCOC)cc23)c1  remaining signal (cell-free assay; 0.5 µM): 105%
FC(F)(F)Oc1cccc(-c2cnc3ccc(-c4ccncc4)nn23)c1  activity vs control (enzyme activity, inhibitor, radiometric; 5 µM): 94%
O=C(NCc1ncc(C(F)(F)F)cc1Cl)c1ccc2c(c1)C1(CCS(=O)(=O)CC1)[C@@H](C1CC1)N2S(=O)(=O)c1ccc(F)cc1  remaining binding (cell-free assay, competition with immobilised ligand; 1 µM): 78%
O=C(Nc1cnn(-c2csc(C(=O)NC3COC3)c2)c1)Nc1c(F)cccc1Cl  remaining activity (enzyme activity, inhibitor; 5 µM): 90.6%
CNC(=O)c1ccc(Nc2ncc(C(F)(F)F)c(NCc3nccnc3N(C)S(C)(=O)=O)n2)cc1  remaining binding (cell-free assay, competition with immobilised ligand; 0.1 µM): 100%
COc1cc(Nc2cnc(C#N)c(O[C@H](C)CN(C)C)n2)ncc1-c1cnn(C)c1  remaining activity (enzyme activity, inhibitor, radiometric; 10 µM): 57%
CS(=O)(=O)N1CCCC(NC(=O)[C@H](CCC2CCCCC2)NC(=O)c2ccc(CNc3ncnc4c3nnn4-c3ccccc3)cc2)C1 (stereo partly shown)  remaining binding (cell-free assay, competition with immobilised ligand; 0.1 µM): 90%
CC(C)(C)c1nc2c(s1)c1nc(N)ncc1c1ccc(NS(=O)(=O)c3c(F)cccc3F)c(F)c12  remaining activity (enzyme activity, inhibitor, radiometric; 1 µM): 92%
CCOc1cc(-c2nncn2C)ccc1Nc1ncc2cc(C)nc(NCC(C)(C)C)c2n1  inhibition (enzyme activity, inhibitor, FRET; 1 µM): 18%
O=C(CSc1nc2nccnc2c(=O)n1CCc1ccccc1)Nc1nccs1  inhibition (enzyme activity, inhibitor; 10 µM): -3%
Nc1ncnc2occ(-c3ccc(NC(=O)Nc4cc(C(F)(F)F)ccc4F)cc3)c12  remaining signal (cell-free assay, inhibitor; 20 µM): 7.1%
CS(=O)(=O)N1CCCC(NC(=O)[C@H](CCC2CCCCC2)NC(=O)c2ccc(CNC(=O)c3cnc4ccccn34)cc2)C1 (stereo partly shown)  remaining binding (cell-free assay, competition with immobilised ligand; 0.1 µM): 100%
CC1(C)NC(=O)c2[nH]c3c(Cl)c(Cl)ccc3c2C1C#N (stereo not shown)  ΔTm (thermal stability, DSF; 10 µM): -0.4 °C
Cc1ccc(NC(=O)c2ccc(CN3CCN(C)CC3)cc2)cc1Nc1nc(-c2cccnc2)cs1  remaining signal (cell-free assay; 0.5 µM): 114%
Cn1c2c(Cl)c(Cl)ccc2c2cc[nH]c(=O)c21  ΔTm (thermal stability, DSF; 10 µM): -0.5 °C
CCc1ccccc1C(=O)Nc1n[nH]c2c(C)c(F)c(C3C(C#N)=C(C)N(C)C(C)=C3C#N)cc12  remaining binding (cell-free assay, competition with immobilised ligand; 1 µM): 100%
Cn1c2c(Cl)c(Cl)ccc2c2cn[nH]c(=O)c21  ΔTm (thermal stability, DSF; 10 µM): -0.3 °C
COc1cc(-c2cn(C3CCc4c(F)cccc4N(CC(F)(F)F)C3=O)nn2)ccc1-n1cnc(C)c1 (stereo not shown)  remaining binding (cell-free assay, competition with immobilised ligand; 1 µM): 100%
O=C1Nc2ccc(Cl)cc2C1=Cc1cc(Cl)c(O)c(Cl)c1  remaining signal (cell-free assay; 0.5 µM): 82%
Cn1c2c(c3ccc(Cl)c(Cl)c31)C(C#N)C1(CCNCC1)NC2=O (racemic)  ΔTm (thermal stability, DSF; 10 µM): -0.4 °C
